Where “and” joins values, the source holds several entries; their conditions need not be identical. Equal values may be shown once.
Assays:
[1] = system: Staphylococcus aureus; assay: Antibacterial activity against methicillin-susceptible Staphylococcus aureus NCTC 8325-4 assessed as inhibition of bacterial growth by broth microdilution method; type: functional
[2] = target: Topoisomerase IV (Staphylococcus aureus, UniProt P0C1S7+P0C1U9); assay: Inhibition of Staphylococcus aureus topoisomerase 4 using pNO1 plasmid DNA as substrate incubated for 30 mins by fluorescence based microtiter plate reader assay; type: protein-complex assay
Sequence of Topoisomerase IV (P0C1U9 whole entry): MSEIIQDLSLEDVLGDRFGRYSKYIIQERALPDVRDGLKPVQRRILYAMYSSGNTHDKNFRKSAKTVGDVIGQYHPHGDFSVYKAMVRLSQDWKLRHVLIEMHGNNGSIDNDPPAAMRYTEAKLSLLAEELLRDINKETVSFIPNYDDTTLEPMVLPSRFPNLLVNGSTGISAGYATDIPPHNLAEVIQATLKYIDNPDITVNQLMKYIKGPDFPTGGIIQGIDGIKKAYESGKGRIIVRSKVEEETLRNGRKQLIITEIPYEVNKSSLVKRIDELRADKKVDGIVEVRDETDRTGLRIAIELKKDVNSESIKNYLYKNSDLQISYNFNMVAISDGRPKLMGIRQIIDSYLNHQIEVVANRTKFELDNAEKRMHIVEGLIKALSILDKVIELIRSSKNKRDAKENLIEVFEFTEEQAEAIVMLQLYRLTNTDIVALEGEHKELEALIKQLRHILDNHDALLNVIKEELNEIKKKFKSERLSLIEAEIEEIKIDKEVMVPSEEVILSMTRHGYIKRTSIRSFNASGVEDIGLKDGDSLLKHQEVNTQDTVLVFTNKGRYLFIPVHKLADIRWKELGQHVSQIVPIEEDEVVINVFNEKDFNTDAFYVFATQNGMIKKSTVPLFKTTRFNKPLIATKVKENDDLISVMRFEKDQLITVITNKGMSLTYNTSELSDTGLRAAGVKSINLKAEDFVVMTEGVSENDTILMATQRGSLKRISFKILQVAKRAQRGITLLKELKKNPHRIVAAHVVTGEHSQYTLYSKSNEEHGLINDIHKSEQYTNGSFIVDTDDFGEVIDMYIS
Sequence of Topoisomerase IV (P0C1S7 whole entry): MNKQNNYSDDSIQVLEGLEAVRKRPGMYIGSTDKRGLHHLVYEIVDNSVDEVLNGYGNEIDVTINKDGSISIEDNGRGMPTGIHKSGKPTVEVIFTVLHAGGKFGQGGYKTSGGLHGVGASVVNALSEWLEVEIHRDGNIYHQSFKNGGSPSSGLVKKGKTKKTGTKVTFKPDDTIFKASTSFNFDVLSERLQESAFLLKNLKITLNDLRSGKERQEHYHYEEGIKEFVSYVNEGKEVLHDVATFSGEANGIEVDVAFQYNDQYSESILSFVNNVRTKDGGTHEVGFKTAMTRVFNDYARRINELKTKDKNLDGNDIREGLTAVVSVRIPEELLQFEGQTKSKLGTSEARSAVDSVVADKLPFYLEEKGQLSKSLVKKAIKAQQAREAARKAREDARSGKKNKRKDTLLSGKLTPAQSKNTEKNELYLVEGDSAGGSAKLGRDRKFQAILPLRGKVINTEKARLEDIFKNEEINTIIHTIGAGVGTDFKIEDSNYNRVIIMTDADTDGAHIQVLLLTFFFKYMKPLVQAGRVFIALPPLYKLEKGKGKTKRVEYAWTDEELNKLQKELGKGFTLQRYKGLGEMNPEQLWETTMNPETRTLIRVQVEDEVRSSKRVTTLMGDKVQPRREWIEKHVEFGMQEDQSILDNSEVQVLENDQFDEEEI

[3] = target: Voltage-gated inwardly rectifying potassium channel KCNH2 (Homo sapiens, UniProt Q12809); assay: Inhibition of hERG by fluorescence polarization assay; type: toxicity
Sequence of Voltage-gated inwardly rectifying potassium channel KCNH2 (Q12809 whole entry): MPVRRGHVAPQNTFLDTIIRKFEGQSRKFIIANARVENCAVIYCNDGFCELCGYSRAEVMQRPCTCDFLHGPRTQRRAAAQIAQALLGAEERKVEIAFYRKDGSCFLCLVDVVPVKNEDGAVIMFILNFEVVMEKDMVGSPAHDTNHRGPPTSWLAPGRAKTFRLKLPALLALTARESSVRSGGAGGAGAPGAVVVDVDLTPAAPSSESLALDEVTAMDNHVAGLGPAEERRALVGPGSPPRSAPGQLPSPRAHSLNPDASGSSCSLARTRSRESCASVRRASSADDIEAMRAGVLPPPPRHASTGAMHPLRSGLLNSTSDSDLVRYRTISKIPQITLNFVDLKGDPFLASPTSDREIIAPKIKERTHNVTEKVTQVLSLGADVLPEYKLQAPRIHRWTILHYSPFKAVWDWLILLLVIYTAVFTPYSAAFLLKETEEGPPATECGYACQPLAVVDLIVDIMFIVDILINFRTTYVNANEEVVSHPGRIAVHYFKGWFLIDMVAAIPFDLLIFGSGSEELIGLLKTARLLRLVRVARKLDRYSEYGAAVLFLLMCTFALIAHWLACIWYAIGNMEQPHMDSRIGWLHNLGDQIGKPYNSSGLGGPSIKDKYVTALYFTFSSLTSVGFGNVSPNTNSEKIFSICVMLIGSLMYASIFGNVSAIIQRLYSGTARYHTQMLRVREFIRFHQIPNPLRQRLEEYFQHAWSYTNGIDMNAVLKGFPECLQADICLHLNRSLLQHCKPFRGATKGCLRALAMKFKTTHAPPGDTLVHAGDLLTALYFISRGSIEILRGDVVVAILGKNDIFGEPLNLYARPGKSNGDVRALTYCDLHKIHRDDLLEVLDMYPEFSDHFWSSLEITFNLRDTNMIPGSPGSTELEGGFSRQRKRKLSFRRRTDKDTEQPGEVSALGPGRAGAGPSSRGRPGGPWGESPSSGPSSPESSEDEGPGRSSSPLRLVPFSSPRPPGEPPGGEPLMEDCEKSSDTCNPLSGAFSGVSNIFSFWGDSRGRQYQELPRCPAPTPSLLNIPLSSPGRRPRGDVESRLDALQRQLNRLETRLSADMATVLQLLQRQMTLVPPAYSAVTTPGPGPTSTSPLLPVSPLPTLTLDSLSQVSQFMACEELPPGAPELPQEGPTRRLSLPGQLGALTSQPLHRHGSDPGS
Procedure, shortened: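 hERG inhibition was measured with a commercial Predictor hERG fluorescence-polarization kit.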

[4] = system: Staphylococcus aureus; assay: Antibacterial activity against methicillin-resistant Staphylococcus aureus CC398 assessed as inhibition of bacterial growth by broth microdilution method; type: functional
[5] = target: DNA gyrase (Staphylococcus aureus, UniProt P0A0K8+P20831); assay: Inhibition of Staphylococcus aureus DNA gyrase supercoiling activity using pNO1 plasmid DNA as substrate incubated for 30 mins by fluorescence based microtiter plate reader assay; type: protein-complex assay
Sequence of DNA gyrase (Staphylococcus aureus, UniProt P0A0K8+P20831) (P0A0K8 whole entry): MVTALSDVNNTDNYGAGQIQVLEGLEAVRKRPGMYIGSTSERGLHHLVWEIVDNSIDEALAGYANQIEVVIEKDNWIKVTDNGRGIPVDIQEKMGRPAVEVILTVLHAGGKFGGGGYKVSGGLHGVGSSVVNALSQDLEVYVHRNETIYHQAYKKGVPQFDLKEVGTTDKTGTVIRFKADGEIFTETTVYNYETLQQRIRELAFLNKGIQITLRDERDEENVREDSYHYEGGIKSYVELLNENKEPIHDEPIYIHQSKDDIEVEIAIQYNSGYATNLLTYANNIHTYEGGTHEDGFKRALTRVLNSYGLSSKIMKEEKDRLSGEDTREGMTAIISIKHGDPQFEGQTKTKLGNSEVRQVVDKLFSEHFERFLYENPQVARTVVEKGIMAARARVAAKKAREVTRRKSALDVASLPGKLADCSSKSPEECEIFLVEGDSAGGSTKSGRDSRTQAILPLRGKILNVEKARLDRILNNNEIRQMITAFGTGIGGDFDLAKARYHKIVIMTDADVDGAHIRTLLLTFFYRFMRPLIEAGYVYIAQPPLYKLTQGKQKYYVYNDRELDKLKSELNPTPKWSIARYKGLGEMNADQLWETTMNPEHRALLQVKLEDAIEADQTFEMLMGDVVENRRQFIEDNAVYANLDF
Sequence of DNA gyrase (Staphylococcus aureus, UniProt P0A0K8+P20831) (P20831 whole entry): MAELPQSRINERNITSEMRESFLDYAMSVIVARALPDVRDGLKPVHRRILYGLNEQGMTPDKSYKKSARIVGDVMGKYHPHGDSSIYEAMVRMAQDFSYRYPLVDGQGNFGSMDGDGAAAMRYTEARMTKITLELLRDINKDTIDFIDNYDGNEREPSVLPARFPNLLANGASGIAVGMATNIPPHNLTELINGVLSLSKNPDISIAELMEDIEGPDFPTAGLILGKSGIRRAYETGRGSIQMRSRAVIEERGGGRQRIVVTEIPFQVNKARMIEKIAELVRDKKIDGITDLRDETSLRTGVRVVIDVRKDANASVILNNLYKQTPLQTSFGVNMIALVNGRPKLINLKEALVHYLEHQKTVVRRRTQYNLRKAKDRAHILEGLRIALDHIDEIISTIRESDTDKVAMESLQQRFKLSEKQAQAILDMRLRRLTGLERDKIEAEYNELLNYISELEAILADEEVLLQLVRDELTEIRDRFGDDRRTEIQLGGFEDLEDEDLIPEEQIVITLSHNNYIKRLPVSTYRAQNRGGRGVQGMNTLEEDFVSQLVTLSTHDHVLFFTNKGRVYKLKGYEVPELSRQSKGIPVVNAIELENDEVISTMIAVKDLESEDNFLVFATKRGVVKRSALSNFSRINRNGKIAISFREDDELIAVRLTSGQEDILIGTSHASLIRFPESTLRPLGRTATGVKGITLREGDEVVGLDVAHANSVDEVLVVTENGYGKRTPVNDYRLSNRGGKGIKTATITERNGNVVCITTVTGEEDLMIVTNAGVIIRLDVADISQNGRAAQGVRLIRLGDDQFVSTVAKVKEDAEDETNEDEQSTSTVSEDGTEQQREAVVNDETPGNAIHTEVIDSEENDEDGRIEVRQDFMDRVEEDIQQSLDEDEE

[6] = target: DNA gyrase (Escherichia coli, UniProt P0AES4+P0AES6); assay: Inhibition of Escherichia coli DNA gyrase by fluorescence based microtiter plate reader assay; type: protein-complex assay
[7] = Staphylococcus aureus, NCTC 8325-4, read-out: MIC
[8] = Staphylococcus aureus, CC398, read-out: MIC

Row | SMILES | MIC [1, 7] | IC50 [2] [µM] | EC50 [3] [µM] | MIC [4, 8] | IC50 [5] [µM] | MIC [1] [µg/mL] | MIC [4] | IC50 [6] [µM]
1 | COc1ccc2ncc(F)c(CCCN3CCN(C/C=C/c4ccccc4)C[C@@H]3C(=O)O)c2c1 | 1.7 µM and 0.8 µg/mL | 3.36 | 38 | 0.2 µg/mL and 0.4 µM | 0.19 | – | – | –
2 | COc1ccc2ncc(F)c(CCCN3CCN(CCSc4cccs4)C[C@H]3C(=O)O)c2c1 | 6.3 µM and 3.1 µg/mL | – | 26 | 1.6 µg/mL and 3.3 µM | – | – | – | –
3 | COc1ccc2ncc(F)c(/C=C/CN3CCN(CCSc4cccs4)C[C@@H]3C(=O)O)c2c1 | 3.1 µM and 1.5 µg/mL | 1.81 | < 30 | 0.8 µg/mL and 1.6 µM | 0.68 | – | – | –
4 | COc1ccc2ncc(F)c(CCCN3CCN(CCSc4cccs4)C[C@@H]3C(=O)NC(=O)CC(=O)O)c2c1 | 21.8 µM and 12.5 µg/mL | – | 0.5 | 12.5 µg/mL and 21.8 µM | – | – | – | –
5 | COc1ccc2ncc(F)c(C#CCN3CCN(CCSc4cccs4)C[C@@H]3C(=O)O)c2c1 | 51.5 µM and 25 µg/mL | 2.47 | < 30 | 12.5 µg/mL and 25.7 µM | 0.48 | – | – | –
6 | COc1ccc2ncc(F)c(CCCN3CCN(CCCc4ccccc4)C[C@@H]3C(=O)O)c2c1 | 1.7 µM and 0.8 µg/mL | 10.2 | 17 | 0.4 µg/mL and 0.9 µM | 0.46 | – | – | –
7 | COc1ccc2ncc(F)c(CCCN3CCN(CCc4ccccc4)C[C@@H]3C(=O)O)c2c1 | 14 µM and 6.3 µg/mL | 12.6 | 87 | 3.1 µg/mL and 6.9 µM | 0.54 | – | – | –
8 | COc1ccc2ncc(F)c(C(O)CCN3CCN(CCSc4cccs4)C[C@@H]3C(=O)O)c2c1 (mixture of isomers; 20) | – | – | – | – | – | 12.5 | 6.2 ug ml-1 and 12.3 uM | –
9 | COC(=O)[C@@H]1CN(CCSc2cccs2)CCN1CCCc1c(F)cnc2ccc(OC)cc12 | > 99.3 µM and > 50 µg/mL | – | 4 | > 50 µg/mL and > 99.3 µM | – | – | – | –
10 | COC(=O)[C@H]1CN(CCSc2cccs2)CCN1CCCc1c(F)cnc2ccc(OC)cc12 | > 99.3 µM and > 50 µg/mL | – | 2 | > 50 µg/mL and > 99.3 µM | 300 | – | – | 18.4
11 | COc1ccc2ncc(F)c(CCCN3CCN(C(=O)CSc4cccs4)C[C@@H]3C(=O)O)c2c1 | > 99.3 µM and > 50 µg/mL | – | 7 | > 50 µg/mL and > 99.3 µM | – | – | – | –
12 | COc1ccc2ncc(F)c([C@@H](O)CC[C@@H]3CCN(CCSc4cccs4)C[C@@H]3C(=O)O)c2c1 | 0.8 µM and 0.4 µg/mL | 8.8 | 24 | 0.2 µg/mL and 0.4 µM | 0.34 | – | – | 3.9
13 | COc1ccc2ncc(F)c(CCCN3CCN(CCSc4cccs4)C[C@@H]3C(=O)O)c2c1 | 0.8 µM and 0.4 µg/mL | 7.64 | 17 | 0.2 µg/mL and 0.4 µM | 0.37 | – | – | 5.4
14 | COc1ccc2ncc(F)c(C(O)CCN3CCN(CCSc4cccs4)C[C@@H]3C(=O)O)c2c1 (mixture of isomers; 19) | 24.7 µM and 12.5 µg/mL | – | < 30 | – | – | – | 0.8 ug ml-1 and 1.6 uM | –
15 | COc1ccc2ncc(F)c(/C=C\CN3CCN(CCSc4cccs4)C[C@@H]3C(=O)O)c2c1 | 25.6 µM and 12.5 µg/mL | 9.92 | < 30 | 3.1 µg/mL and 6.4 µM | 0.28 | – | – | –
16 | COc1ccc2ncc(F)c(CCCN3CCN(CCSc4cccs4)[C@@H](C(=O)O)C3)c2c1 | 6.3 µM and 3.1 µg/mL | – | < 30 | 1.6 µg/mL and 3.3 µM | – | – | – | –
17 | COc1ccc2ncc(F)c(CCCN3CCN(C(=O)CCc4ccccc4)C[C@@H]3C(=O)O)c2c1 | > 104 µM and > 50 µg/mL | – | – | > 50 µg/mL and > 104 µM | – | – | – | –
18 | COc1ccc2ncc(F)c(CCCN3CCN(C(=O)CSc4ccccc4)C[C@@H]3C(=O)O)c2c1 | > 100 µM and > 50 µg/mL | – | < 30 | – | – | – | – | –
19 | COc1ccc2ncc(F)c(CCCN3CCN(C/C=C/c4cc(F)ccc4F)C[C@@H]3C(=O)O)c2c1 | 0.4 µM and 0.2 µg/mL | 2.41 | 25 | 0.1 µg/mL and 0.2 µM | 0.28 | – | – | 6.46
20 | COc1ccc2ncc(F)c(CCCN3CCN(CCSc4cccs4)C[C@@H]3C(N)=O)c2c1 | 1.6 µM and 0.8 µg/mL | – | 2 | – | – | – | – | –
21 | COc1ccc2ncc(F)c(CCCN3CCN(Cc4ccccc4)C[C@@H]3C(=O)O)c2c1 | > 114 µM and > 50 µg/mL | – | 25 | – | – | – | – | –
22 | COc1ccc2ncc(F)c(CCCN3CCN(CCCCc4ccccc4)C[C@@H]3C(=O)O)c2c1 | 12.9 µM and 6.2 µg/mL | 3.82 | 21 | 3.1 µg/mL and 6.5 µM | 0.37 | – | – | –
